From ChEMBL document CHEMBL1142964, “Synthesis and biological evaluation of [18F]bicalutamide, 4-[76Br]bromobicalutamide, and 4-[76Br]bromo-thiobicalutamide as non-steroidal androgens for prostate cancer imaging” (J Med Chem, 2007)

Tests used:
Androgen receptor = target: T1, Androgen receptor (Rattus norvegicus, UniProt P15207); assay: Binding affinity to rat AR
T1 sequence (P15207 whole entry): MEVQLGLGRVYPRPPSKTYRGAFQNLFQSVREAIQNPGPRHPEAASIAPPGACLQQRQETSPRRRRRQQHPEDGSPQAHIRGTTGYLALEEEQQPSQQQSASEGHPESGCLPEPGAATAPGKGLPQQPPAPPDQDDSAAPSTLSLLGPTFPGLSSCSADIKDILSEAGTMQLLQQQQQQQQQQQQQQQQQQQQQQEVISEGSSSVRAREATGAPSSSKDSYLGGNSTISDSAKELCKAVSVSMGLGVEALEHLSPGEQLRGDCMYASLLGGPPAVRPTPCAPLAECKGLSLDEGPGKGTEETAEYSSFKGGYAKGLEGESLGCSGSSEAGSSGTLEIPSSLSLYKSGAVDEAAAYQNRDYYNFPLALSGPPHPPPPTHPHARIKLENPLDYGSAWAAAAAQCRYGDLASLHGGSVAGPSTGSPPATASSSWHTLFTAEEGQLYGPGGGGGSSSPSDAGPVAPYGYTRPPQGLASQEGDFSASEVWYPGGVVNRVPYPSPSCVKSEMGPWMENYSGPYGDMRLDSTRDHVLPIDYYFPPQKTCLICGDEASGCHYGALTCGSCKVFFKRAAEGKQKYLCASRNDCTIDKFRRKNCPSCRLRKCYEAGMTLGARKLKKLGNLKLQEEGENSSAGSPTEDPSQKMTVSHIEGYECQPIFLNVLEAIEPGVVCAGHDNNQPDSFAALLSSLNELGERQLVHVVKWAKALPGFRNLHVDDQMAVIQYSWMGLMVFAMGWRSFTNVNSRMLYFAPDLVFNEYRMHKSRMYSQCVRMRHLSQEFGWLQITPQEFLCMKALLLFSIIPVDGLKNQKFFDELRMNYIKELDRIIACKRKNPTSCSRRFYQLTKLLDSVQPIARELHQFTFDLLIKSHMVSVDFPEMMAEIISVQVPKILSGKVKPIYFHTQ

Muscle tissue [1] = assay: Biodistribution in muscle of iv dosed testis-intact Sprague-Dawley rat after 18 hrs block; format: ADME, organism-based; settings: in vivo
Procedure, shortened: (§1)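 76Br-tracer in 10% ethanol-saline, given iv by tail vein to mature male Sprague-Dawley rats (250 g) castrated 7 days before. Doses were 4 µCi/animal (1 h) and 7 µCi/animal (18 h). Block group used testes-intact rats, with the AR saturated by endogenous androgen. Five animals per group. Tissues were excised, weighed, saline-washed, blotted and counted. %ID/g was taken against injected-dose standards.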

[2] = Biodistribution in tumor of iv dosed CWR22 tumor bearing mouse after 60 min; format: ADME, organism-based; settings: human, read-out: Drug uptake
[3] = Biodistribution in muscle of iv dosed Sprague-Dawley rat after 18 hrs; format: ADME, organism-based, Muscle tissue; settings: read-out: Drug uptake; procedure, shortened: as §1
[4] = Biodistribution in tumor of iv dosed CWR22 tumor bearing mouse with 17alpha-methyltestosterone-induced androgen block after 90 min; format: ADME, organism-based; settings: human, in vivo, 1.5 h
Procedure, shortened: (§2)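 Mature male mice (25 g) bearing flank CWR22 prostate tumors received DES (0.2 mg in 0.1 mL sesame oil, sc) 24 and 3 h before the tracer. 76Br-tracer, 6 µCi/animal in 10% ethanol-saline, was given iv by tail vein. Mice were killed at 30 or 90 min. Block set was co-injected with 8 µg 17α-methyltestosterone. Five animals per point. Results are %ID/g.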

[5] = Biodistribution in liver of iv dosed Sprague-Dawley rat after 18 hrs; format: ADME, organism-based; settings: read-out: Drug uptake; procedure, shortened: as §1
Muscle tissue [6] = assay: Biodistribution in muscle of iv dosed testis-intact Sprague-Dawley rat after 1 hr block; format: ADME, organism-based; settings: in vivo; procedure, shortened: as §1
[7] = Biodistribution in blood of iv dosed CWR22 tumor bearing mouse after 60 min; format: ADME, organism-based; settings: human, in vivo, 1 h
[8] = Ratio of drug uptake in prostate to blood in iv dosed Sprague-Dawley rat after 1 hr; format: ADME, organism-based, Prostate gland
Procedure, shortened: (§3)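 Castrated male Sprague-Dawley rats were dosed iv (tail vein) with 4 µCi 76Br-tracer in 10% ethanol-saline and killed at 1 h, five per group. Tissues were weighed and counted and %ID/g calculated against dose standards. Ratios are prostate %ID/g over blood or muscle %ID/g.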

[9] = Biodistribution in kidney of iv dosed CWR22 tumor bearing mouse after 30 min; format: ADME, organism-based; settings: human, read-out: Drug uptake; procedure, shortened: as §2
[10] = Biodistribution in muscle of iv dosed Sprague-Dawley rat after 1 hr; format: ADME, organism-based, Muscle tissue; settings: read-out: Drug uptake; procedure, shortened: as §1
Bone [11] = assay: Biodistribution in bone of iv dosed testis-intact Sprague-Dawley rat after 1 hr block; format: ADME, organism-based, Bone element; settings: in vivo; procedure, shortened: as §1
[12] = Biodistribution in blood of iv dosed CWR22 tumor bearing mouse with 17alpha-methyltestosterone-induced androgen block after 90 min; format: ADME, organism-based; settings: human, read-out: Drug uptake; procedure, shortened: as §2
[13] = Biodistribution in bone of iv dosed Sprague-Dawley rat after 1 hr; format: ADME, organism-based, Bone element; settings: read-out: Drug uptake; procedure, shortened: as §1
Liver = assay: Biodistribution in liver of iv dosed testis-intact Sprague-Dawley rat after 18 hrs block; format: ADME, organism-based; settings: in vivo; procedure, shortened: as §1
[14] = Biodistribution in muscle of iv dosed CWR22 tumor bearing mouse after 30 min; format: ADME, organism-based, Muscle tissue; settings: human, read-out: Drug uptake; procedure, shortened: as §2
Prostate gland [15] = assay: Biodistribution in prostate of iv dosed testis-intact Sprague-Dawley rat after 18 hrs block; format: ADME, organism-based; settings: in vivo; procedure, shortened: as §1
[16] = Biodistribution in prostate of iv dosed CWR22 tumor bearing mouse after 30 min; format: ADME, organism-based, Prostate gland; settings: human, read-out: Drug uptake; procedure, shortened: as §2
Bone [17] = assay: Biodistribution in bone of iv dosed testis-intact Sprague-Dawley rat after 18 hrs block; format: ADME, organism-based, Bone element; settings: in vivo; procedure, shortened: as §1
Kidney [18] = assay: Biodistribution in kidney of iv dosed testis-intact Sprague-Dawley rat after 18 hrs block; format: ADME, organism-based; settings: in vivo; procedure, shortened: as §1
[19] = Biodistribution in bone of iv dosed Sprague-Dawley rat after 18 hrs; format: ADME, organism-based, Bone element; settings: read-out: Drug uptake; procedure, shortened: as §1
[20] = Biodistribution in liver of iv dosed Sprague-Dawley rat after 1 hr; format: ADME, organism-based; settings: read-out: Drug uptake; procedure, shortened: as §1
[21] = Biodistribution in prostate of iv dosed CWR22 tumor bearing mouse after 60 min; format: ADME, organism-based, Prostate gland; settings: human, read-out: Drug uptake
[22] = Biodistribution in blood of iv dosed CWR22 tumor bearing mouse after 30 min; format: ADME, organism-based; settings: human, read-out: Drug uptake; procedure, shortened: as §2
[23] = Biodistribution in liver of iv dosed CWR22 tumor bearing mouse after 30 min; format: ADME, organism-based; settings: human, read-out: Drug uptake; procedure, shortened: as §2
[24] = Biodistribution in prostate of iv dosed Sprague-Dawley rat after 1 hr; format: ADME, organism-based, Prostate gland; settings: read-out: Drug uptake; procedure, shortened: as §1
[25] = Biodistribution in liver of iv dosed testis-intact Sprague-Dawley rat after 1 hr block; format: ADME, organism-based; settings: male, read-out: Drug uptake; procedure, shortened: as §1
[26] = Biodistribution in kidney of iv dosed Sprague-Dawley rat after 1 hr; format: ADME, organism-based; settings: read-out: Drug uptake; procedure, shortened: as §1
[27] = Biodistribution in liver of iv dosed CWR22 tumor bearing mouse with 17alpha-methyltestosterone-induced androgen block after 90 min; format: ADME, organism-based; settings: human, in vivo, 1.5 h; procedure, shortened: as §2
[28] = Biodistribution in kidney of iv dosed CWR22 tumor bearing mouse after 60 min; format: ADME, organism-based; settings: human, read-out: Drug uptake
[29] = Biodistribution in prostate of iv dosed CWR22 tumor bearing mouse with 17alpha-methyltestosterone-induced androgen block after 90 min; format: ADME, organism-based, Prostate gland; settings: human, read-out: Drug uptake; procedure, shortened: as §2
Blood [30] = assay: Biodistribution in blood of iv dosed testis-intact Sprague-Dawley rat after 18 hrs block; format: ADME, organism-based; settings: in vivo; procedure, shortened: as §1
[31] = Biodistribution in muscle of iv dosed CWR22 tumor bearing mouse with 17alpha-methyltestosterone-induced androgen block after 90 min; format: ADME, organism-based; settings: human, read-out: Drug uptake; procedure, shortened: as §2
[32] = Biodistribution in liver of iv dosed CWR22 tumor bearing mouse after 60 min; format: ADME, organism-based; settings: human, read-out: Drug uptake
[33] = Biodistribution in kidney of iv dosed CWR22 tumor bearing mouse with 17alpha-methyltestosterone-induced androgen block after 90 min; format: ADME, organism-based; settings: human, in vivo, 1.5 h; procedure, shortened: as §2
[34] = Biodistribution in blood of iv dosed Sprague-Dawley rat after 1 hr; format: ADME, organism-based; settings: read-out: Drug uptake; procedure, shortened: as §1
Blood [35] = assay: Biodistribution in blood of iv dosed testis-intact Sprague-Dawley rat after 1 hr block; format: ADME, organism-based; settings: in vivo; procedure, shortened: as §1
Prostate gland [36] = assay: Biodistribution in prostate of iv dosed testis-intact Sprague-Dawley rat after 1 hr block; format: ADME, organism-based; settings: in vivo; procedure, shortened: as §1
Kidney [37] = assay: Biodistribution in kidney of iv dosed testis-intact Sprague-Dawley rat after 1 hr block; format: ADME, organism-based; settings: in vivo; procedure, shortened: as §1
[38] = Biodistribution in blood of iv dosed Sprague-Dawley rat after 18 hrs; format: ADME, organism-based; settings: read-out: Drug uptake; procedure, shortened: as §1
[39] = Biodistribution in tumor of iv dosed CWR22 tumor bearing mouse after 30 min; format: ADME, organism-based; settings: human, read-out: Drug uptake; procedure, shortened: as §2
[40] = Biodistribution in muscle of iv dosed CWR22 tumor bearing mouse after 60 min; format: ADME, organism-based, Muscle tissue; settings: human, read-out: Drug uptake
[41] = Ratio of drug uptake in prostate to muscle in iv dosed Sprague-Dawley rat after 1 hr; format: ADME, organism-based, Prostate gland; settings: in vivo; procedure, shortened: as §3
[42] = Biodistribution in kidney of iv dosed Sprague-Dawley rat after 18 hrs; format: ADME, organism-based; settings: read-out: Drug uptake; procedure, shortened: as §1
[43] = Biodistribution in prostate of iv dosed Sprague-Dawley rat after 18 hrs; format: ADME, organism-based, Prostate gland; settings: read-out: Drug uptake; procedure, shortened: as §1

In the case of `CC(O)(CS(=O)(=O)c1ccc(Br)cc1)C(=O)Nc1ccc(C#N)c(C(F)(F)F)c1` (stereo not given), the Kd (Androgen receptor) is reported as 110 nM.
`CC(O)(CS(=O)(=O)c1ccc([76Br])cc1)C(=O)Nc1ccc(C#N)c(C(F)(F)F)c1` (stereo not given) gave a Drug uptake (Muscle tissue [1]) of 0.11 % ID/g, a tissue uptake at 1 h [2] of 3.8 %ID/g and a tissue uptake at 18 h [3] of 0.15 %ID/g. For the same compound, the Drug uptake [4] was 4.5 % ID/g, the tissue uptake at 18 h [5] was 0.56 %ID/g and the Drug uptake (Muscle tissue [6]) was 0.38 % ID/g. For the same compound, the Drug uptake [7] was 3.5 % ID/g, the Kp at 1 h [8] was 1.8 and the tissue uptake at 0.5 h [9] was 7.2 %ID/g. It also gave a tissue uptake at 1 h [10] of 0.34 %ID/g, a Drug uptake (Bone [11]) of 0.31 % ID/g and a tissue uptake at 1.5 h [12] of 3 %ID/g. For the same compound, the tissue uptake at 1 h [13] was 0.28 %ID/g, the Drug uptake (Liver) was 0.36 % ID/g and the tissue uptake at 0.5 h [14] was 2.5 %ID/g. The Drug uptake (Prostate gland [15]) was 0.22 % ID/g, the tissue uptake at 0.5 h [16] was 2.2 %ID/g and the Drug uptake (Bone [17]) was 0.12 % ID/g. The Drug uptake (Kidney [18]) was 0.26 % ID/g, the tissue uptake at 18 h [19] was 0.13 %ID/g and the tissue uptake at 1 h [20] was 2.1 %ID/g. For the same compound, the tissue uptake at 1 h [21] was 2.8 %ID/g, the tissue uptake at 0.5 h [22] was 2.7 %ID/g and the tissue uptake at 0.5 h [23] was 15 %ID/g. The tissue uptake at 1 h [24] was 1 %ID/g, the tissue uptake at 1 h [25] was 2.5 %ID/g and the tissue uptake at 1 h [26] was 1 %ID/g. For the same compound, the Drug uptake [27] was 14 % ID/g, the tissue uptake at 1 h [28] was 7.8 %ID/g and the tissue uptake at 1.5 h [29] was 3.4 %ID/g. For the same compound, the Drug uptake (Blood [30]) was 0.29 % ID/g, the tissue uptake at 1.5 h [31] was 2.8 %ID/g and the tissue uptake at 1 h [32] was 18 %ID/g. For the same compound, the Drug uptake [33] was 7.6 % ID/g, the tissue uptake at 1 h [34] was 0.56 %ID/g and the Drug uptake (Blood [35]) was 0.62 % ID/g. It also gave a Drug uptake (Prostate gland [36]) of 0.68 % ID/g, a Drug uptake (Kidney [37]) of 1 % ID/g and a tissue uptake at 18 h [38] of 0.34 %ID/g. For the same compound, the tissue uptake at 0.5 h [39] was 2.5 %ID/g, the tissue uptake at 1 h [40] was 2.9 %ID/g and the Ratio [41] was 2.9. For the same compound, the tissue uptake at 18 h [42] was 0.36 %ID/g and the tissue uptake at 18 h [43] was 0.27 %ID/g.
